# Calls of active or inactive are those of the source. The calls are words filed in the database; no cut-off is given here.
# Tests used:
# [1] = tested on: Jurkat; assay: Cytotoxicity against human Jurkat cells assessed as cell viability at 1 uM after 24 hrs by MTT assay relative to control; type: functional; settings: read-out: Activity
# How it was run: (§1)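 Jurkat T-cell leukaemia line grown in RPMI 1640 with 10% FBS, 2 mM L-glutamine and gentamycin at 37 °C, 5% CO2, kept in log phase. Compounds were dissolved in DMSO and applied for 24 h. Cells were washed in HEPES-buffered medium (pH 7.4) and given MTT at 0.5 mg/mL for 45 min at 37 °C. Formazan was dissolved in DMSO and read at 570 nm. Viability is % of control, from three independent measurements.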
# [2] = Growth inhibition of human LS180 cells assessed as BrdU incorporation at 163.0 uM after 72 hrs by spectrophotometry; type: functional; settings: LS180, 72 h, read-out: GI
# How it was run: (§2)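 Cells were seeded at 10⁴ cells/mL and preincubated. Compounds were dissolved in DMSO and added at two fixed concentrations, then incubated for 72 h. End-point was BrdU labelling with ELISA detection, read spectrophotometrically. Result is % growth inhibition versus untreated controls. Triplicates.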
# [3] = tested on: T47D; assay: Growth inhibition of human T47D cells assessed as BrdU incorporation at 32.6 uM after 72 hrs by spectrophotometry; type: functional; settings: read-out: GI
# How it was run: (§3)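 Each cell line was seeded at 10⁴ cells per mL and preincubated. Test agents were dissolved in DMSO, added at two examined concentrations (10 and 50 per mL by mass), and incubated for 72 h. The end-point was BrdU labeling and detection kit III read on an ELISA reader. Percent growth inhibition was calculated against untreated controls, in triplicate.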
# [4] = tested on: SiHa; assay: Growth inhibition of human SiHa cells assessed as BrdU incorporation at 163.0 uM after 72 hrs by spectrophotometry; type: functional; settings: read-out: GI; how it was run: as §2
# [5] = Induction of apoptosis in HSF cells after 72 hrs by annexin V-propidium iodide based assay; type: cell-based; settings: human
# How it was run: (§4)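 Cells were exposed for 72 h, then stained with an annexin V-FITC/propidium iodide detection kit. Apoptotic cells were counted by confocal microscopy using a 460–490 nm filter: yellow nuclei were early apoptosis, red were late, and unstained cells were living. 1000 cells were analysed per measurement, three independent measurements in all. Results are mean ± SD.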
# [6] = tested on: SiHa; assay: Growth inhibition of human SiHa cells assessed as BrdU incorporation at 32.6 uM after 72 hrs by spectrophotometry; type: functional; settings: read-out: GI; how it was run: as §2
# [7] = tested on: T47D; assay: Growth inhibition of human T47D cells assessed as BrdU incorporation after 72 hrs by spectrophotometry; type: functional, cell-based
# How it was run: (§5)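 Cancer cells were seeded at 10⁴ cells/mL, preincubated, then exposed for 72 h to DMSO-dissolved compound. Growth was read by BrdU labelling with ELISA spectrophotometry. IC50 was taken from 72 h dose–survival curves. Triplicates.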
# [8] = tested on: Jurkat; assay: Cytotoxicity against human Jurkat cells assessed as decrease in cell viability after 24 hrs by MTT assay; type: functional, cell-based
# How it was run: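 Jurkat cells grown in RPMI 1640/10% FBS at 37 °C, 5% CO2, with 24 h exposure to DMSO-dissolved compound. Read-out was MTT reduction: 0.5 mg/mL in HEPES-buffered medium for 45 min, formazan in DMSO, absorbance at 570 nm. IC50 was taken from 24 h dose–survival curves.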
# [9] = tested on: SiHa; assay: Induction of DNA damage in human SiHa cells at 32.6 uM by pulsed field gel electrophoresis; type: functional, cell-based
# How it was run: (§6)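 After treatment at 32.6, cells were washed twice with PBS. DNA was isolated with lysing buffer plus proteinase K, then purified. Cells were prepared as agarose plugs and run by pulsed field electrophoresis on a 1% agarose gel containing propidium iodide, at 120 V for 1.5 h at room temperature. Experiments were repeated three times.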
# [10] = Growth inhibition of human LS180 cells assessed as BrdU incorporation after 72 hrs by spectrophotometry; type: functional, cell-based; settings: LS180, 72 h; how it was run: as §5
# [11] = tested on: LS180; assay: Induction of DNA damage in human LS180 cells at 32.6 uM by pulsed field gel electrophoresis; type: functional, cell-based; how it was run: as §6
# [12] = Growth inhibition of african green monkey Vero cells assessed as BrdU incorporation at 163.0 uM after 72 hrs by spectrophotometry; type: cell-based; settings: chlorocebus sabaeus, read-out: GI; how it was run: as §2
# [13] = Cytotoxicity against HSF cells assessed as cell viability at 1 uM after 24 hrs by MTT assay relative to control; type: cell-based; settings: human, read-out: Activity
# How it was run: (§7)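 Normal human skin fibroblasts (HSF, primary line) were exposed to DMSO-dissolved compound for 24 h. Viability was read by MTT tetrazolium reduction and expressed against untreated control set at 100%.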
# [14] = tested on: T47D; assay: Induction of DNA damage in human T47D cells at 32.6 uM by pulsed field gel electrophoresis; type: functional, cell-based; how it was run: as §6
# [15] = Growth inhibition of human LS180 cells assessed as BrdU incorporation at 32.6 uM after 72 hrs by spectrophotometry; type: functional; settings: LS180, 72 h, read-out: GI; how it was run: as §2
# [16] = Cytotoxicity against HSF cells assessed as cell viability at 50 uM after 24 hrs by MTT assay relative to control; type: cell-based; settings: human, read-out: Activity; how it was run: as §7
# [17] = Growth inhibition of HSF cells assessed as BrdU incorporation at 32.6 uM after 72 hrs by spectrophotometry; type: cell-based; settings: human, read-out: GI; how it was run: as §2
# [18] = tested on: T47D; assay: Induction of apoptosis in human T47D cells after 72 hrs by annexin V-propidium iodide based assay; type: functional; how it was run: as §4
# [19] = tested on: SiHa; assay: Growth inhibition of human SiHa cells assessed as BrdU incorporation after 72 hrs by spectrophotometry; type: functional, cell-based; how it was run: as §5
# [20] = tested on: Jurkat; assay: Cytotoxicity against human Jurkat cells assessed as cell viability at 100 uM after 24 hrs by MTT assay relative to control; type: functional; settings: read-out: Activity; how it was run: as §1
# [21] = tested on: Jurkat; assay: Cytotoxicity against human Jurkat cells assessed as cell viability at 50 uM after 24 hrs by MTT assay relative to control; type: functional; settings: read-out: Activity; how it was run: as §1
# [22] = Growth inhibition of HSF cells assessed as BrdU incorporation at 163.0 uM after 72 hrs by spectrophotometry; type: cell-based; settings: human, read-out: GI; how it was run: as §2
# [23] = Growth inhibition of african green monkey Vero cells assessed as BrdU incorporation at 32.6 uM after 72 hrs by spectrophotometry; type: cell-based; settings: chlorocebus sabaeus, read-out: GI; how it was run: as §2
# [24] = tested on: T47D; assay: Growth inhibition of human T47D cells assessed as BrdU incorporation at 163.0 uM after 72 hrs by spectrophotometry; type: functional; settings: read-out: GI; how it was run: as §3
# [25] = Cytotoxicity against HSF cells assessed as cell viability at 100 uM after 24 hrs by MTT assay relative to control; type: cell-based; settings: human, read-out: Activity; how it was run: as §7
smiles,measurement,setting,value
NNC(=O)c1nnc2n(c1=O)CCN2c1cccc(Cl)c1,viability at 1 µM,[1],100%
same,inhibition of growth at 163 µM,[2],54%
same,inhibition of growth at 32.6 µM,[3],26%
same,inhibition of growth at 163 µM,[4],63%
same,Activity,[5],1%
same,inhibition of growth at 32.6 µM,[6],45%
same,IC50,[7],> 100 µM
same,IC50,[8],> 100 µM
same,Activity,[9],Active
same,IC50,[10],> 100 µM
same,Activity,[11],Active
same,"inhibition at 72 h, 163 µM",[12],29%
same,"viability at 24 h, 1 µM",[13],108%
same,Activity,[14],Active
same,inhibition of growth at 32.6 µM,[15],42%
same,"viability at 24 h, 50 µM",[16],113%
same,"inhibition at 72 h, 32.6 µM",[17],0%
same,Activity,[18],8.5%
same,IC50,[19],75.4 µM
same,viability at 100 µM,[20],115%
same,viability at 50 µM,[21],116%
same,"inhibition at 72 h, 163 µM",[22],0%
same,"inhibition at 72 h, 32.6 µM",[23],20%
same,inhibition of growth at 163 µM,[24],40%
same,"viability at 24 h, 100 µM",[25],105%
